Data as given in paper PMC5480311 (ACS infectious diseases, 2016).

Legend:
[1] = target: UL44−P54 interaction (Human cytomegalovirus, UniProt P16790); assay: FP assay of UL44−P54 interaction; type: binding; conditions: IC50, inhibition of P54−UL44 interaction, incubation time 20 min or beyond
Summary of the method: (§1)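 Fluorescence polarization assays of each protein–peptide pair: UL44–P54 (GST-fused UL44ΔC290 with fluorescently labelled P54), UL42–P30 and PCNA–p21. Test compound was pre-incubated for set times, up to 60 min, before FP was read. Normalized mP relative to the no-inhibitor control was plotted against compound concentration. Error bars are standard errors of the mean.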

[2] = target: UL42−P30 interaction (Human herpesvirus 1, UniProt P10226); assay: FP assay of UL42−P30 interaction; type: binding, herpes simplex virus-1
Summary of the method: as §1

[3] = target: PCNA−P21 interaction (Homo sapiens, UniProt P12004); assay: FP assay of PCNA−P21 interaction; type: binding; conditions: incubation up to 60 min, not meaningfully changed
Summary of the method: as §1

[4] = target: UL44 binding to full-length UL54 (Human cytomegalovirus, UniProt P16790); assay: UL54−UL44 interaction assay by biolayer interferometry
Summary of the method: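 Biolayer interferometry measured UL44 binding to full-length UL54 in the presence of test compound. Signal is given relative to binding without compound, and error bars are standard errors of the mean.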

[5] = target: UL54/UL44 DNA polymerase (Human cytomegalovirus, UniProt P16790); assay: Long-chain DNA synthesis by UL54−UL44; type: biochemical
Summary of the method: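 UL54 with UL44 was used to make long-chain DNA products, and their formation was followed across a dose series of test compound, with product lanes compared. Signal is expressed relative to the no-compound reaction, and error bars are standard errors of the mean.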

[6] = target: UL54 (Human cytomegalovirus, UniProt P08546); assay: DNA synthesis by UL54 alone, filter binding assay; type: biochemical
Summary of the method: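 Basal DNA synthesis by UL54 alone, without UL44, was measured by filter-binding assay across test compound concentrations. Signal is given relative to no compound, and error bars are standard errors of the mean.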

[7] = target: UL44 K60A−P54 interaction (Human cytomegalovirus, UniProt P16790, K60A); assay: FP assay of mutant UL44 K60A−P54 interaction; type: binding; conditions: read-out: inhibition of UL44 K60A−P54 interaction

Chain of PCNA−P21 interaction (P12004 whole entry): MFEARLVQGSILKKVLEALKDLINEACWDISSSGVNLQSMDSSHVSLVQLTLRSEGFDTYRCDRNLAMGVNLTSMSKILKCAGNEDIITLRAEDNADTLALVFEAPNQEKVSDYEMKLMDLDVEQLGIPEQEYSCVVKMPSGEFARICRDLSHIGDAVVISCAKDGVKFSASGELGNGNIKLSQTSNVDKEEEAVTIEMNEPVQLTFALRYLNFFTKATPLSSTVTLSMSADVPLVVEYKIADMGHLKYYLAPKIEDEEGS

CSc1scc2c1C(=O)C(=CN(C)C)CC2 [SGM8]
IC50 [1]: 2 µM | IC50 [2]: ~20 µM | change of inhibition of P30−UL42 interaction on longer incubation ([2]; incubation time extended to 60 min): only slightly increased | inhibition of P21−PCNA interaction [3]: very weak inhibition | IC50 [4]: 4.5 µM | IC50 [5]: 3.2 µM | IC50 [6]: > 100 µM | inhibition at 20 µM [7]: < 50%
